T cruzi repl: blocks replication of Trypanosoma cruzi; T. cruzi beta-gal in NIH3T3, luminescence, 90 h; inhibition, % (test concentration not listed); 1.4% of 300,000 active;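 active means mean inhibition across valid replicates above about 55%, limit read from the data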;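 further: signal also drops with host cell toxicity which is not excluded here; higher percent means less beta-gal luminescence so fewer parasites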
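System: Mouse NIH/3T3 fibroblasts infected with β-gal-expressing T. cruzi Tulahuen C4 | Quantity: NIH/3T3 cells, 5,000 per well | Reagent: 5000 reporter trypomastigotes per well | Dosing: Compound pinned at 50 nL/well, DMSO | Schedule: 3 h host attachment, then at least 90 h co-culture | Detection: GalScreen luminescence, 60 min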
CHOP UPR activ: apoptotic UPR (CHOP) activation | CHO-CHOP luciferase reporter, luminescence; percent of tunicamycin response over DMSO baseline | activation, % at 10 µM | 0.34% of 330,000 active | AID 449763;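 active means at 10 µM dose, activation of 40% or more, normalized to positive control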
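Evaluation: % reporter activation, DMSO baseline versus tunicamycin full activation; System: CHO-CHOP luciferase reporter cell line; Input: 500 cells/well; Incubation: 6 h compound treatment, 37 °C; Measured by: Steady-Glo luciferase luminescence; Dosing: one dose, 10 µM in 0.5% DMSO; Buffer or medium: F12 medium, 10% FBS; Benchmarks: positive tunicamycin 10 µg/mL, negative DMSO alone.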
Dynein cargo inh: blocks dynein driven cargo transport along microtubules; z-score, hits read low; 0.47% of 220,000 active; 3617.4 mouse cells, GR-EGFP nuclear translocation imaging; test concentration mostly 20 µM; stimulated with dexamethasone, 1 µM; hits give low values;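 active means plate z-score of nuclear minus cytoplasmic receptor signal below a set negative limit, without overly bright fluorescence or cell loss, cut at about -3.5 in these data, passing the limit was not always enough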;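 further: z-score of nuclear minus cytoplasmic ring GR-EGFP intensity difference per well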
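Schedule: 48 h induction, then 1 h compound, then 30 min agonist, 37 °C. Buffer or medium: tetracycline-free induction medium containing charcoal-stripped FBS. Reagent: 1.0 µM final dexamethasone stimulus. Evaluation: nuclear versus cytoplasmic GR-EGFP signal, averaged per well. Signal: high-content fluorescence imaging after fixation.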
Lmaj promast: reduces viability of Leishmania major promastigotes. resazurin fluorescence viability. inhibition, % at 10 µM. 9% of 200,000 active; in the data active means inhibition above about 50%;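 further: promastigotes grown with compound for 44 hours at 28 °C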
CHOP inhibitor: blocks CHOP induction under ER stress; inhibition, % at 10 µM; AID 2732; CHO-K1 CHOP-promoter luciferase, tunicamycin-induced, 15-18 h; 3.8% of 220,000 active;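 active means compounds that reduced the stress-induced luciferase reporter signal by more than about 70% of percent inhibition, limit read from the data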
XBP1 UPR activ: activators of adaptive arm of unfolded protein response (XBP1); CHO-XBP1 luciferase reporter, IRE1-XBP1 UPR activation, luminescence; percent of tunicamycin response, DMSO as zero; activation, % at 20 µM; 0.33% of 330,000 active; AID 463104;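 active means versus positive control, 20 µM dose yields 30% or more activation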
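Assay system: IRE1-XBP1 luciferase reporter CHO line. Input: 1000 cells/well. Buffer or medium: F12 with 10% serum. Doses: 20 µM, 1% DMSO. Times: overnight seeding at 37 °C, 6 h compound treatment at 37 °C. Technique: Steady-Glo luciferase glow luminescence, 10 min after reagent addition.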
Large screens that a line does not name were inactive. The full list was thinned out, with hits kept by preference.

Cc1c(NC(=O)CCc2ccccc2)cccc1[N+](=O)[O-]	none
Cc1cc(C)n(CC(=O)N/N=C/c2cc([N+](=O)[O-])ccc2O)n1	none
c1ccc2c(N3CCCCC3)nnc(N3CCCCC3)c2c1	none (no result: T cruzi repl, CHOP UPR activ, XBP1 UPR activ)
O=C(Nc1cccc2ccccc12)C12CC3CC(C1)CC(n1cnc([N+](=O)[O-])n1)(C3)C2	Lmaj promast 73
Cn1c(C(=O)NCCN2CCN(c3ccccc3F)CC2)cc2c(=O)n(C)c3ccccc3c21	Lmaj promast 51
Cc1ccc(CNC(=O)CCC2CCCN(Cc3ccc4cccc(F)c4n3)C2)o1 (configuration not stated)	T cruzi repl 61
CC(C)NS(=O)(=O)c1ccc(OCC(=O)N2CCc3ccccc3C2)cc1	CHOP inhibitor 74
COc1cccc(CNc2ccccc2O)c1OCc1ccccc1F	Lmaj promast 62
COC(=O)c1cc2cc(Cl)ccc2nc1SC	none (no result: Lmaj promast)
Cc1ccc(NC(=O)CCNS(=O)(=O)c2cccc3nonc23)cc1	CHOP inhibitor 75
CC(=O)Nc1ccc(-c2csc(-c3cccnc3)n2)cc1	none (no result: Dynein cargo inh, Lmaj promast, CHOP inhibitor)
O=C1c2ccccc2-c2onc3ccc(NCCCn4ccnc4)c1c23	Lmaj promast 100.1
Cc1cc(O)c(/C=N/c2ccccn2)c(=O)o1	none
CC(C)CC1NC(=O)N(CC(=O)Nc2cc(S(=O)(=O)N3CCOCC3)ccc2Cl)C1=O (configuration not stated)	none (no result: T cruzi repl, Dynein cargo inh, Lmaj promast, CHOP inhibitor)
O=C(CC1SCCNC1=O)Nc1cccc([N+](=O)[O-])c1 (configuration not stated)	none (no result: Lmaj promast)
O=C(COc1ccccc1)NC1CCCc2ccccc21 (configuration not stated)	Lmaj promast 51
O=C(c1cccnc1)N1N=C(c2cccs2)CC1c1ccc(F)cc1 (configuration not stated)	none
Cc1cccc(-c2ncc(CN3CCCC(CO)(Cc4ccccc4C)C3)cn2)c1 (configuration not stated)	none
COc1ccc(CC(=O)N(Cc2ccccc2)c2ccc(C)cc2)cc1OC	none (no result: Dynein cargo inh, Lmaj promast, CHOP inhibitor)
COc1ccc2nc(Nc3nc(C)c(CCC(C)C)c(=O)[nH]3)nc(C)c2c1	Lmaj promast 99
CC(O)CN(C)CC/C=C1/c2ccccc2CSc2ccccc21 (configuration not stated)	Lmaj promast 98
CCc1ccccc1N(C)C(=O)CCc1nc(-c2ccc(C)cc2)no1	CHOP inhibitor 77.4
O=C(Cn1cnc2ccccc21)OCC(=O)N1CCCCC1	none (no result: T cruzi repl, Dynein cargo inh, Lmaj promast, CHOP inhibitor)
COC(=O)c1ccccc1NC(=O)N1c2ccccc2Sc2ccccc21	Lmaj promast 90
CCOc1ccccc1NC(=O)/C=C/c1ccccc1[N+](=O)[O-]	Lmaj promast 78
CCOc1ccc(CN2CCC(C(=O)Nc3cccc(-c4ccn[nH]4)c3)CC2)cc1Cl	none (no result: Dynein cargo inh, Lmaj promast, CHOP inhibitor)
CCOC(=O)c1c(C)n(C)c2ccc(OCC(O)CN3C(=O)c4ccccc4S3(=O)=O)cc12 (configuration not stated)	none (no result: T cruzi repl)
O=c1cc(O)nc(SCc2ccccc2)n1-c1ccc(Cl)cc1	none
O=c1[nH]c(-c2ccc3c(c2)OCO3)nc2c1sc(=S)n2-c1ccccc1	Lmaj promast 51.4
COc1ccc(/C=C/C(=O)c2ccc3c4c(cccc24)CC3)cc1OC	Lmaj promast 60
O=C(COc1ccccc1[N+](=O)[O-])N/N=C/C=C/c1ccco1	none
CCOc1ccc(S(=O)(=O)NCc2ccc(F)cc2)c2cccnc12	Lmaj promast 89
Cc1nn(-c2ccccc2)c2sc(C(=O)N3CCCCC3)cc12	CHOP inhibitor 82
O=C(Nc1ccc(F)c(Cl)c1)N1CCCC1	Lmaj promast 99
CC(=O)N1CCN(CC(O)COc2ccc(OCc3ccccc3)cc2)CC1 (configuration not stated)	none
Cc1ccc(C(=O)Nc2ccccc2C(=O)N2CC3(C)CC2CC(C)(C)C3)cc1 (configuration not stated)	CHOP inhibitor 93
COc1ccc(-c2noc(CCCC(=O)O)n2)cc1	CHOP inhibitor 83.7
Cc1cccc(Cl)c1OCCCN1CCOCC1	none (no result: Dynein cargo inh, Lmaj promast, CHOP inhibitor)
CN(CC(=O)Nc1ccccc1Cl)C(=O)COC(=O)C1CCN(c2ccc(C(F)(F)F)cn2)CC1	none (no result: Dynein cargo inh, Lmaj promast, CHOP inhibitor)
CCOC(CNC(=O)C(=O)Nc1cc2c3c(c1)CCC(=O)N3CCC2)OCC	none (no result: Dynein cargo inh, Lmaj promast, CHOP inhibitor)
COC(=O)Cn1ncc(N(C)Cc2ccccc2)c(Cl)c1=O	none (no result: Dynein cargo inh, Lmaj promast, CHOP inhibitor)
O=C1NC(Cc2c[nH]c3ccccc23)C(=O)N1CCOc1ccccc1 (configuration not stated)	Lmaj promast 96
O=C(CCN1CCc2ccccc2C(c2ccccc2)C1)c1ccc2c(c1)OCCO2 (configuration not stated)	Lmaj promast 100
CC(=O)Nc1sc2c(c1C(N)=O)CCCC2	none
O=C1NN=C(c2ccc(Cl)cc2)CC1c1c[nH]c2ccccc12 (configuration not stated)	none
CC(=O)Nc1ccc(N2CCN(Cc3ccccc3F)CC2)cc1	Lmaj promast 50
COc1ccc(NC(=O)C(c2cc3c(cc2[N+](=O)[O-])OCO3)N(C)Cc2ccccc2)cc1 (configuration not stated)	none
c1ccc2c(c1)CCc1ccccc1C2=C1CCNCC1	none (no result: Dynein cargo inh, Lmaj promast, CHOP inhibitor)
O=C1N/C(=N\N=C\c2cccnc2)SC1Cc1ccc(SC(F)F)cc1 (configuration not stated)	T cruzi repl 62, Lmaj promast 74
COc1cc(C(=O)Nc2ccc(S(=O)(=O)N3CCCCC3C)cc2)cc(OC)c1OC (configuration not stated)	none
CC(Nc1cc(N2CCNCC2)ccc1[N+](=O)[O-])c1ccccc1 (configuration not stated)	Lmaj promast 99.6
COc1ccc(N(C(=O)Cc2cccs2)C(C(=O)NC2CCCC2)c2ccncc2)cc1 (configuration not stated)	none (no result: Dynein cargo inh, Lmaj promast, CHOP inhibitor)
Cc1ccc(S(=O)(=O)/C(=C/Cl)NC(=O)c2ccccc2)cc1	Lmaj promast 99
CCOC(=O)c1ccc2ncc(C(=O)OCC)c(NCCCN3CCOCC3)c2c1	Lmaj promast 60
CCCN(c1ccccc1C(=O)O)S(=O)(=O)c1ccc2c(c1)n(C)c(=O)n2C	none (no result: Dynein cargo inh, Lmaj promast, CHOP inhibitor)
CC(=O)Nc1ccc2nc(CN3CCC(CO)(CCc4ccccc4)CC3)ccc2c1	none (no result: Lmaj promast)
O=C(Nc1ccc(Cl)cc1)c1cc2c(cc1O)[nH]c1ccccc12	CHOP inhibitor 77.1 (no result: Lmaj promast)
O=C(c1cccs1)[C@@H]1[C@@H]2C(=O)N(Cc3ccc4c(c3)OCO4)C(=O)[C@@H]2C2c3ccccc3C=CN21 (some centres not stated)	Lmaj promast 87.8
Cc1cc(Cl)ccc1OCCCC(=O)OCC(=O)Nc1cccc(S(N)(=O)=O)c1	none (no result: T cruzi repl, Dynein cargo inh, Lmaj promast, CHOP inhibitor)
O=C(/C=C/c1ccccc1Cl)Nc1ccncc1	Lmaj promast 100
Cc1ccc2cccc(OCCOCCOc3ccccc3Br)c2n1	Lmaj promast 66.7

High-throughput results (PubChem BioAssay)
